The target in data set [1] is T1, Extracellular calcium-sensing receptor (Homo sapiens, UniProt P41180).
T1 sequence (P41180 whole entry): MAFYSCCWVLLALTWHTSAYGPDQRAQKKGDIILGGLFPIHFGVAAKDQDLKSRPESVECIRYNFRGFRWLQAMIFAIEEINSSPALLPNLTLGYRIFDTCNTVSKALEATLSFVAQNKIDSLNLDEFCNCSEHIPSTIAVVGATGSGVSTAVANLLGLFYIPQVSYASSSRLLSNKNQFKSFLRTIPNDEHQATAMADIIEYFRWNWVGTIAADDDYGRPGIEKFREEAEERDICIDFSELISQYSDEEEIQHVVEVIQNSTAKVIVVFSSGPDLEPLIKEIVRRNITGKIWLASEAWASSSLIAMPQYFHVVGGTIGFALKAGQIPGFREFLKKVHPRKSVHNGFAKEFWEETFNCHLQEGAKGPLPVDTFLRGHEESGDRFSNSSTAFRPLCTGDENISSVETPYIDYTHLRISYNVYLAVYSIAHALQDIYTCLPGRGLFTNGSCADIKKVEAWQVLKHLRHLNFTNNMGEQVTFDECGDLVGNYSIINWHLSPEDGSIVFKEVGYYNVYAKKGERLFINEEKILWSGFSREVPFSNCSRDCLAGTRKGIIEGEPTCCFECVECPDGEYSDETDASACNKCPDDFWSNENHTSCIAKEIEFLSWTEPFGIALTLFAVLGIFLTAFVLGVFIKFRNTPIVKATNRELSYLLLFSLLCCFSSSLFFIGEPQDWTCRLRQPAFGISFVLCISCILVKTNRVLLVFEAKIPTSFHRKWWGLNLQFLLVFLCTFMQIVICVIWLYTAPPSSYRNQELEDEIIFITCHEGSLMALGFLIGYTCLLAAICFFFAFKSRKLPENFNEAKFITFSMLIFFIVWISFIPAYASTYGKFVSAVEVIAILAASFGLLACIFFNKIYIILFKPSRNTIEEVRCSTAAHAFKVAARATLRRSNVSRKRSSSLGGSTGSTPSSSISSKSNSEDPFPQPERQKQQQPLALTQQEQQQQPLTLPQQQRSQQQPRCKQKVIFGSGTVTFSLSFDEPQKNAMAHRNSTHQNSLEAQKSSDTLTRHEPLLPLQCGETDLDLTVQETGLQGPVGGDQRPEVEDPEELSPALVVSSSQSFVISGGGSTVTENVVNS
As to the kind of experiment: Antagonist activity at human CaSR expressed in rat PC12h cells by reporter gene assay. Type of data set: functional, cell-based, PC-12. The procedure, abridged: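 Human CaSR antagonism measured by reporter gene assay in PC12h cells. Values are means of three experiments.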
Background: Reporter assays use an easily measured gene product as a stand-in for the process of interest.

The target of a further data set is Cytochrome P450 2D6 (Homo sapiens, UniProt P10635). As to the kind of experiment: Inhibition of CYP2D6. Format: ADME.
The subject of data set [2] is Rattus norvegicus. As to the kind of experiment: Antiosteoporotic activity in rat assessed as increase of serum parathyroid hormone level at 1 mg/kg, po after 15 to 30 mins relative to control. Format: functional. In outline:
(§1)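 Rats (n = 5) dosed orally. Serum PTH 1−34 peak increase (Δ) measured at 15 or 30 min and compared with vehicle-treated controls. Scored against the peak given by a 30 mg/kg oral reference aminopropandiol calcilytic: ++ >80%, + 50−80%, below that <50%.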

Data set [3] concerns Rattus norvegicus. Nature of the data set: Antiosteoporotic activity in rat assessed as increase of serum parathyroid hormone level at 3 mg/kg, po after 15 to 30 mins relative to control. Format: functional. The procedure, abridged:
as §1

Data set [4] relates to Rattus norvegicus. As to the kind of experiment: Antiosteoporotic activity in rat assessed as increase of serum parathyroid hormone level at 10 mg/kg, po after 15 to 30 mins relative to control. Format: functional. The procedure, abridged:
as §1

In data set [5] the target is Beta-2 adrenergic receptor (Homo sapiens, UniProt P07550). As to the kind of experiment: Inhibition of beta2 adrenergic receptor.
The nature of data set [6]: Tmax in rat at 1 mg/kg, po. Format: ADME, organism-based. Also on record: dose 1 mg/kg, route oral. Conditions: in vivo.
Data set [7] can be described thus: Inhibition of alpha2 adrenergic receptor up to 10 uM.
The nature of data set [8]: Oral bioavailability in rat at 1 mg/kg. Format: ADME, organism-based. The following applies: in vivo, read-out: Activity.
Data set [9] has as its target D(1A) dopamine receptor (Homo sapiens) (UniProt P21728). As to the kind of experiment: Inhibition of dopamine D1 receptor up to 10 uM.
In data set [10] the test system is Rattus norvegicus. As to the kind of experiment: Antiosteoporotic activity in po dosed rat assessed as increase of serum parathyroid hormone level after 15 to 30 mins. Format: functional, organism-based. The procedure, abridged:
as §1

In data set [11] the test system is Rattus norvegicus. Nature of the data set: Antiosteoporotic activity in rat assessed as increase of serum parathyroid hormone level at 3 mg/kg, po after 2 hrs. Format: functional, organism-based. Details: dose 3 mg/kg. In outline: (§2)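 Time course in rats (n = 5) after oral dosing of the hemisulfate salt. Serum PTH 1−34 levels followed over time, expressed as mean ± standard deviation.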

Data set [12] can be described thus: Cmax in rat at 1 mg/kg, po. Format: ADME, organism-based. Also on record: dose 1 mg/kg, route oral. Conditions: in vivo.
Data set [13] can be described thus: Half life in rat at 1 mg/kg, po. Format: ADME, organism-based. Details: dose 1 mg/kg, route oral. Conditions: in vivo.
A short description of data set [14]: Inhibition of serotonin receptor up to 10 uM.
The subject of data set [15] is Rattus norvegicus. As to the kind of experiment: Antiosteoporotic activity in rat assessed as increase of serum parathyroid hormone level at 3 mg/kg, po after 15 mins. Format: functional, organism-based. Also on record: dose 3 mg/kg. In outline:
as §2

Data set [16] has as its system Rattus norvegicus. As to the kind of experiment: Antiosteoporotic activity in rat assessed as increase of serum parathyroid hormone level at 30 mg/kg, po after 15 to 30 mins relative to control. Format: functional. The procedure, abridged:
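Rats (n = 5) dosed orally. Serum PTH 1−34 measured, and the peak increase (Δ), taken at 15 or 30 min after dosing, compared with levels in vehicle-treated control rats.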

This is an account of results in ChEMBL document CHEMBL1671846, “Discovery of a potent and short-acting oral calcilytic with a pulsatile secretion of parathyroid hormone” (ACS Med Chem Lett, 2011).

Structures are written as SMILES. The source made the active and inactive calls.

Cytochrome P450 2D6, sequence (P10635 whole entry): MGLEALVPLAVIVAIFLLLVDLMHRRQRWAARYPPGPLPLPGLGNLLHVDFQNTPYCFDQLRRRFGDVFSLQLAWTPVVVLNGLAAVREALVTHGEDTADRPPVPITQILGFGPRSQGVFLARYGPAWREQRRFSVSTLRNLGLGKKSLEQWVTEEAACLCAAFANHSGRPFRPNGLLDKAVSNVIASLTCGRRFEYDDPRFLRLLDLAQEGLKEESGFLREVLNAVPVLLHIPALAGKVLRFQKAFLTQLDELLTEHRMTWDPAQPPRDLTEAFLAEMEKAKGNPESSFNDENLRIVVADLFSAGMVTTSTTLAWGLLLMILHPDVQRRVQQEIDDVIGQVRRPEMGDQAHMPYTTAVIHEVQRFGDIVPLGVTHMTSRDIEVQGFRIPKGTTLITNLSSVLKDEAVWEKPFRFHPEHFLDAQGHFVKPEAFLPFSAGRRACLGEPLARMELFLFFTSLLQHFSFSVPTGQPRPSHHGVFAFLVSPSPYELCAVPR
Beta-2 adrenergic receptor, sequence (P07550 whole entry): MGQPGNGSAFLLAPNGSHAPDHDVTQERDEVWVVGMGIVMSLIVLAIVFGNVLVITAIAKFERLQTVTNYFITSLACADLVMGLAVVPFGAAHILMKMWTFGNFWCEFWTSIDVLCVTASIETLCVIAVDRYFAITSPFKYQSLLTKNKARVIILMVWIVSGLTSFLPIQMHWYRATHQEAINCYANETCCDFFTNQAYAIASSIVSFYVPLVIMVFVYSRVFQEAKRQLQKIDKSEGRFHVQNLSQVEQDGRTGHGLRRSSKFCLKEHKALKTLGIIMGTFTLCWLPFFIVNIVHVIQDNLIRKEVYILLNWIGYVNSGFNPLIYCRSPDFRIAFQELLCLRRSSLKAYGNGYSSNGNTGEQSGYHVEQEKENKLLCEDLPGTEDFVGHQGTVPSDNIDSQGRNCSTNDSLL
D(1A) dopamine receptor (Homo sapiens), sequence (P21728 whole entry): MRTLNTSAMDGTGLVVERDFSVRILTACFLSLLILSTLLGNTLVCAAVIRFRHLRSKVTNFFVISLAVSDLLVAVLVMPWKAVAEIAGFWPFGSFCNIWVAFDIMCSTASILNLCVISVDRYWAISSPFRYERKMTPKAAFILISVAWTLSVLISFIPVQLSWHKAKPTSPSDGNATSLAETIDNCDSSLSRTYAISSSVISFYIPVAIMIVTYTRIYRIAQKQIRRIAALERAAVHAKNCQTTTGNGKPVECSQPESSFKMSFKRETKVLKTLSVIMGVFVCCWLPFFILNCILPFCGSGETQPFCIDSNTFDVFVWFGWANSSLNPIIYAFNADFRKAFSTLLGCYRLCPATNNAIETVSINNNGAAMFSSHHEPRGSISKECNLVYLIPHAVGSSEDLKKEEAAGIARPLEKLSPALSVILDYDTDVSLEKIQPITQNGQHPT

For the compound `CC(OC[C@H](O)CNC(C)(C)Cc1ccc2ccccc2c1)c1ccc(-c2ccc(C(=O)O)cc2)cc1` (mixture of isomers), the half-inhibitory concentration (IC50) in data set [1] worked out at 1500 nM.
In the case of `CC(C)(Cc1ccc2ccccc2c1)NC[C@@H](O)COC(c1ccccc1C(=O)O)C1CC1` (mixture of isomers), the IC50 was more than 3000 nM in data set [1] and more than 10000 nM against Cytochrome P450 2D6.
For the compound `CC(C)(Cc1ccc2ccccc2c1)NC[C@@H](O)COC(c1ccc(C(=O)O)cc1)C1CC1` (mixture of isomers), the IC50 in [1] is more than 3000 nM.
As to `C[C@@H](OC[C@H](O)CNC(C)(C)Cc1ccc2ccccc2c1)c1ccccc1-c1ccc(C(=O)O)cc1`, the figures for the half-maximal inhibitory concentration (IC50) (in [1]; at Cytochrome P450 2D6) were 4 nM and more than 10000 nM, respectively. Also, the Activity is recorded as less than 50% in the data set on Rattus norvegicus [2], 50% in the data set on Rattus norvegicus [3] and more than 80% in the data set on Rattus norvegicus [4].
`Cc1cc(-c2ccccc2[C@@H](C)OC[C@H](O)CNC(C)(C)Cc2ccc3ccccc3c2)ccc1C(=O)O`: in data set [1], the 50% inhibitory concentration (IC50) was 5 nM. The figures for the Activity in the data set on Rattus norvegicus [2] and in the data set on Rattus norvegicus [3] were less than 50% and more than 80%, respectively.
`Cc1cc(-c2ccccc2[C@@H](C)OC[C@H](O)CNC(C)(C)Cc2ccc(Cl)c(F)c2)ccc1C(=O)O` [ENCALERET]: the IC50 in data set [5] came to 1700 nM; in [1] it was 12 nM; on Cytochrome P450 2D6, 11000 nM. The Tmax in data set [6] came to 0.5 h. In addition, the outcome (in data set [7]; in data set [9]; in the data set with Rattus norvegicus [11]; in [14]) was inactive. Also, the Activity is more than 80% with Rattus norvegicus [2], “Dose-dependent effect” with Rattus norvegicus [10], more than 80% in the data set with Rattus norvegicus [3] and more than 80% in the data set on Rattus norvegicus [4]. Moreover, the bioavailability in [8] was determined as 64%. In addition, in [12], the Cmax is 475 ng/mL. Also, the half-life in [13] is 1.8 h. Also, the result in the data set with Rattus norvegicus [15] was Active.
Consider `C[C@@H](OC[C@H](O)CNC(C)(C)Cc1ccc2ccccc2c1)c1ccccc1CC(=O)O`, for which the IC50 in data set [1] was 2200 nM.
In the case of `CC(C)(Cc1ccc2ccccc2c1)NC[C@@H](O)COC(c1cccc(C(=O)O)c1)C1CC1` (mixture of isomers), the IC50 in data set [1] was 960 nM; at Cytochrome P450 2D6, more than 10000 nM.
Regarding `CC(C)(Cc1ccc2ccccc2c1)NC[C@@H](O)CO[C@@H](c1ccccc1CO)C1CC1`, the half-inhibitory concentration (IC50) in [1] amounted to 18 nM; against Cytochrome P450 2D6, 1200 nM.
Turning to `CC(OC[C@H](O)CNC(C)(C)Cc1ccc2ccccc2c1)c1cccc(-c2ccc(C(=O)O)cc2)c1` (mixture of isomers), the IC50 in [1] worked out at 18 nM.
Still for that read-out and setting: next, `CC(OC[C@H](O)CNC(C)(C)Cc1ccc2ccccc2c1)c1ccccc1C(=O)O` (mixture of isomers): more than 3000 nM.
For the compound `C[C@@H](OC[C@H](O)CNC(C)(C)Cc1ccc(Cl)c(F)c1)c1ccccc1-c1ccc(C(=O)O)cc1`, in data set [1], the IC50 is 23 nM. Further, the values for the Activity in the data set on Rattus norvegicus [2] and in the data set with Rattus norvegicus [3] were 50% and more than 80%, respectively.
`CC(OC[C@H](O)CNC(C)(C)Cc1ccc2ccccc2c1)c1ccccc1-c1ccc(C(=O)O)cc1` (mixture of isomers): in data set [1], the IC50 came out at 11 nM.
On to `C[C@@H](OC[C@H](O)CNC(C)(C)Cc1ccc2ccccc2c1)c1ccccc1CCC(=O)O`, for which the IC50 in data set [1] stood at 24 nM. In addition, in the data set with Rattus norvegicus [3], the Activity came to 50%.
As for `Cc1ccccc1[C@H](OC[C@H](O)CNC(C)(C)Cc1ccc2ccccc2c1)C1CC1`, the “fold change (FC)” value in the data set on Rattus norvegicus [16] was 2.

Usually IC50 stands for the midpoint of a concentration-inhibition curve. As a reminder, the Tmax is the time from dosing to the highest level. The term Cmax denotes the peak of the concentration-time curve. The half-life is the time needed for the level to fall by half in the phase considered.
